Assays:
Format in all cases: functional
[1] = tested on: SK-MEL-5; test: Growth inhibition of human SK-MEL-5 cells after 48 hrs by SRB assay; conditions: SK-MEL-5, 48 h
Summary of the method: (§1)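 NCI 60-cell-line screen. Cells grown in RPMI1640 with 5% fetal calf serum and 2 mM L-glutamine, with inoculum density set by cell line. Preincubated 24 h, then given compound in DMSO at 10^-4 to 10^-8 M (five 10-fold steps) for 48 h continuous exposure. Growth measured by SRB protein assay. GI50, TGI and LC50 reported as –log molar.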

[2] = tested on: MCF7; test: Growth inhibition of human MCF7 cells after 48 hrs by SRB assay; conditions: MCF7, 48 h; summary of the method: as §1
[3] = tested on: SK-OV-3; test: Growth inhibition of human SKOV3 cells after 48 hrs by SRB assay; conditions: SK-OV-3, 48 h; summary of the method: as §1
[4] = tested on: SR; test: Growth inhibition of human SR cells after 48 hrs by SRB assay; summary of the method: as §1
[5] = tested on: CAKI-1; test: Growth inhibition of human Caki1 cells after 48 hrs by SRB assay; conditions: CAKI-1, 48 h; summary of the method: as §1
[6] = tested on: OVCAR-4; test: Growth inhibition of human OVCAR4 cells after 48 hrs by SRB assay; conditions: OVCAR-4, 48 h; summary of the method: as §1
[7] = tested on: OVCAR-8; test: Growth inhibition of human OVCAR8 cells after 48 hrs by SRB assay; conditions: OVCAR-8, 48 h; summary of the method: as §1
[8] = tested on: Malme-3M; test: Growth inhibition of human MALME-3M cells after 48 hrs by SRB assay; conditions: read-out: pTGI (converted); summary of the method: as §1
[9] = tested on: PC-3; test: Growth inhibition of human PC3 cells after 48 hrs by SRB assay; conditions: PC-3, 48 h; summary of the method: as §1
[10] = tested on: SF-539; test: Growth inhibition of human SF539 cells after 48 hrs by SRB assay; conditions: SF-539, 48 h; summary of the method: as §1
[11] = tested on: NCI/ADR-RES; test: Growth inhibition of human NCI/ADR-RES cells after 48 hrs by SRB assay; summary of the method: as §1
[12] = tested on: 786-0; test: Growth inhibition of human 786-0 cells after 48 hrs by SRB assay; conditions: 786-0, 48 h; summary of the method: as §1
[13] = tested on: NCI-H322M; test: Growth inhibition of human NCI-H322M cells after 48 hrs by SRB assay; summary of the method: as §1
[14] = tested on: HOP-62; test: Growth inhibition of human HOP62 cells after 48 hrs by SRB assay; conditions: HOP-62, 48 h; summary of the method: as §1
[15] = tested on: MDA-MB-468; test: Growth inhibition of human MDA-MB-468 cells after 48 hrs by SRB assay; conditions: MDA-MB-468, 48 h; summary of the method: as §1
[16] = tested on: U-251; test: Growth inhibition of human U251 cells after 48 hrs by SRB assay; conditions: U-251, 48 h; summary of the method: as §1
[17] = tested on: NCI-H460; test: Growth inhibition of human NCI-H460 cells after 48 hrs by SRB assay; conditions: NCI-H460, 48 h; summary of the method: as §1
[18] = tested on: IGROV-1; test: Growth inhibition of human IGROV1 cells after 48 hrs by SRB assay; conditions: IGROV-1, 48 h; summary of the method: as §1
[19] = tested on: SNB-75; test: Growth inhibition of human SNB75 cells after 48 hrs by SRB assay; conditions: SNB-75, 48 h; summary of the method: as §1
[20] = tested on: UACC-62; test: Growth inhibition of human UACC62 cells after 48 hrs by SRB assay; conditions: UACC-62, 48 h; summary of the method: as §1
[21] = tested on: BT-549; test: Growth inhibition of human BT549 cells after 48 hrs by SRB assay; conditions: BT-549, 48 h, read-out: pTGI (converted); summary of the method: as §1
[22] = tested on: CCRF-CEM; test: Growth inhibition of human CCRF-CEM cells after 48 hrs by SRB assay; summary of the method: as §1
[23] = tested on: RXF 393; test: Growth inhibition of human RXF393 cells after 48 hrs by SRB assay; conditions: RXF 393, 48 h; summary of the method: as §1
[24] = tested on: TK-10; test: Growth inhibition of human TK10 cells after 48 hrs by SRB assay; conditions: TK-10, 48 h; summary of the method: as §1
[25] = tested on: SK-MEL-2; test: Growth inhibition of human SK-MEL-2 cells after 48 hrs by SRB assay; conditions: SK-MEL-2, 48 h; summary of the method: as §1
[26] = tested on: HCT-15; test: Growth inhibition of human HCT15 cells after 48 hrs by SRB assay; conditions: HCT-15, 48 h; summary of the method: as §1
[27] = tested on: HL-60(TB); test: Growth inhibition of human HL-60(TB) cells after 48 hrs by SRB assay; conditions: HL-60, 48 h
Summary of the method: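 NCI 60-cell-line screen: cells grown in RPMI1640 with 5% fetal calf serum and 2 mM L-glutamine, preincubated 24 h, then exposed to compound in DMSO at five concentrations (10^-4 to 10^-8 M) for 48 h continuous exposure. Growth estimated by sulforhodamine B protein assay; reported as pGI50 (-log molar concentration inhibiting net cell growth by 50%).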

[28] = tested on: UO-31; test: Growth inhibition of human UO31 cells after 48 hrs by SRB assay; conditions: UO-31, 48 h; summary of the method: as §1
[29] = tested on: SK-MEL-28; test: Growth inhibition of human SK-MEL-28 cells after 48 hrs by SRB assay; conditions: SK-MEL-28, 48 h; summary of the method: as §1
[30] = tested on: HCC 2998; test: Growth inhibition of human HCC2998 cells after 48 hrs by SRB assay; conditions: HCC 2998, 48 h; summary of the method: as §1
[31] = tested on: EKVX; test: Growth inhibition of human EKVX cells after 48 hrs by SRB assay; summary of the method: as §1
[32] = tested on: DU-145; test: Growth inhibition of human DU145 cells after 48 hrs by SRB assay; conditions: DU-145, 48 h; summary of the method: as §1
[33] = tested on: M14; test: Growth inhibition of human M14 cells after 48 hrs by SRB assay; conditions: M14, 48 h; summary of the method: as §1
[34] = tested on: SF-295; test: Growth inhibition of human SF295 cells after 48 hrs by SRB assay; conditions: SF-295, 48 h; summary of the method: as §1
[35] = Growth inhibition of human […] cells after 48 hrs by SRB assay; summary of the method: as §1

COc1cc(C2CC(c3cccc(Br)c3)=NN2C(C)=O)cc(OC)c1OC (stereo not drawn)
GI50 [1]: 251 nM
TGI ([1]; read-out: pTGI (converted)): 12600 nM
GI50 [2]: 158 nM
TGI ([2]; read-out: pTGI (converted)): 15800 nM
GI50 [3]: 501 nM
TGI ([3]; read-out: pTGI (converted)): 63100 nM
GI50 [4]: 39.8 nM
TGI ([4]; read-out: pTGI (converted)): > 100000 nM
GI50 [5]: 251 nM
TGI ([5]; read-out: pTGI (converted)): 39800 nM
GI50 [6]: 631 nM
TGI ([6]; read-out: pTGI (converted)): > 100000 nM
GI50 [7]: 631 nM
TGI ([7]; read-out: pTGI (converted)): > 100000 nM
TGI [8]: 50100 nM
GI50 [9]: 200 nM
TGI ([9]; read-out: pTGI (converted)): 31600 nM
GI50 [10]: 316 nM
TGI ([10]; read-out: pTGI (converted)): 10000 nM
GI50 [11]: 398 nM
TGI ([11]; read-out: pTGI (converted)): > 100000 nM
GI50 [12]: 794 nM
TGI ([12]; read-out: pTGI (converted)): > 100000 nM
GI50 [13]: 501 nM
TGI ([13]; read-out: pTGI (converted)): > 100000 nM
GI50 [14]: 1000 nM
TGI ([14]; read-out: pTGI (converted)): 79400 nM
GI50 [15]: 200 nM
TGI ([15]; read-out: pTGI (converted)): > 100000 nM
GI50 [16]: 501 nM
TGI ([16]; read-out: pTGI (converted)): 31600 nM
GI50 [17]: 316 nM
TGI ([17]; read-out: pTGI (converted)): 12600 nM
GI50 [18]: 2000 nM
TGI ([18]; read-out: pTGI (converted)): > 100000 nM
GI50 [19]: 398 nM
TGI ([19]; read-out: pTGI (converted)): > 100000 nM
GI50 [20]: 200 nM
TGI ([20]; read-out: pTGI (converted)): 20000 nM
TGI [21]: 39800 nM
GI50 [22]: 316 nM
TGI ([22]; read-out: pTGI (converted)): 2000 nM
GI50 [23]: 251 nM
TGI ([23]; read-out: pTGI (converted)): 1000 nM
GI50 [24]: 12600 nM
TGI ([24]; read-out: pTGI (converted)): 63100 nM
GI50 [25]: 20000 nM
TGI ([25]; read-out: pTGI (converted)): 79400 nM
GI50 [26]: 316 nM
TGI ([26]; read-out: pTGI (converted)): 31600 nM
GI50 [27]: 251 nM
TGI ([27]; read-out: pTGI (converted)): 501 nM
GI50 [28]: 12600 nM
TGI ([28]; read-out: pTGI (converted)): > 100000 nM
GI50 [29]: 794 nM
TGI ([29]; read-out: pTGI (converted)): 63100 nM
GI50 [30]: 1580 nM
TGI ([30]; read-out: pTGI (converted)): 25100 nM
GI50 [31]: 631 nM
TGI ([31]; read-out: pTGI (converted)): > 100000 nM
GI50 [32]: 398 nM
TGI ([32]; read-out: pTGI (converted)): 12600 nM
GI50 [33]: 631 nM
TGI ([33]; read-out: pTGI (converted)): 63100 nM
GI50 [34]: 200 nM
TGI ([34]; read-out: pTGI (converted)): 12600 nM
GI50 [35]: 158 nM
TGI ([35]; read-out: pTGI (converted)): 631 nM

From ChEMBL document CHEMBL1221342, “Synthesis and in vitro antitumor activity of new 4,5-dihydropyrazole derivatives” (Bioorg Med Chem, 2010)
